Results of several laboratories.
Protocols differ between the studies behind these lines.

N=C(N)NCCC[C@@H](NC(=O)[C@@H](N)Cc1ccccc1)C(=O)N[C@@H](Cc1ccccc1)C(=O)N[C@@H](CCCCN)C(N)=O  AUC(0-t) (human, plasma; subcutaneous, 5 mg, patients): 861 ng·h/mL
CC(=C/C=C/C(C)=C/C(=O)O)/C=C1\CCCc2ccccc21  AUC(0-inf) (human, plasma; oral, 5 mg, single dose, fasted, healthy volunteers): 193 ng·h/mL
COc1ccc(C[C@@H]2NC(=O)[C@H]([C@@H](C)O)NC(=O)[C@@H]3[C@@H]4CCN3C(=O)[C@@H]3Cc5cn(c6ccc(F)cc56)CCCCCCN(Cc5ccc(cc5)CCNC(=O)[C@]5(C)CCCN5C2=O)C(=O)CCC(=O)N[C@@H](C)C(=O)N[C@H](CNC(=O)CCCCC[N+](C)(C)C)C(=O)N[C@@H](Cc2cccc(c2)CNC(=O)CO4)C(=O)N3)cc1  AUC(0-inf) (human, plasma; oral, 200 mg, single dose, healthy volunteers): 0.556 µM·h
C=C(C)[C@@H]1CC[C@]2(NCCN3CCS(=O)(=O)CC3)CC[C@]3(C)[C@H](CC[C@@H]4[C@@]5(C)CC=C(C6=CC[C@@](COc7ncccc7C#N)(C(=O)O)CC6)C(C)(C)[C@@H]5CC[C@]43C)[C@@H]12  AUC(0-inf) (human, plasma; oral, 100 mg, fed): 43600 ng·h/mL
N=c1c2c(-c3ccccc3)c(-c3ccccc3)n(Cc3ccccc3)c2ncn1[C@H]1CC[C@H](O)CC1  Tmax (male cynomolgus monkey, plasma; oral, 1 mg/kg, single dose): ~15 h
O=C1[O][Pt]2([NH][C@@H]3CCCC[C@H]3[NH]2)[O]C1=O (relative stereo)  Tmax (cynomolgus monkey, plasma; oral, 10 mg/kg): 2 h
Cc1c(P(=S)(c2ccccc2)c2ccccc2)n2ccccc2[n+]1C/C=C/c1ccccc1  tissue/plasma ratio (mouse, brain; intraperitoneal, 10 mg/kg): 0.33
c1cc([C@H]2CC[C@]3(CC2)OO[C@]2(O3)C3CC4CC(C3)CC2C4)ccc1OCCN1CCOCC1  AUC(0-inf) (human, plasma; oral, 400 mg, patients): 6450 ng·h/mL
